Measured values as given in ChEMBL document CHEMBL1143324, “New N-substituted 9-azabicyclo[3.3.1]nonan-3alpha-yl phenylcarbamate analogs as sigma2 receptor ligands: synthesis, in vitro characterization, and evaluation as PET imaging and chemosensitization agents” (Bioorg Med Chem, 2009).

How the values were obtained:
[1] = target: Sigma non-opioid intracellular receptor 1 (Cavia porcellus, UniProt Q60492); assay: Displacement of [3H](+)-pentazocine from sigma 1-type opioid receptor in guinea pig brain homogenates; type: tissue-based
[2] = Partition coefficient, log P of the compound; type: physicochemical; conditions: octanol/water
[3] = Displacement of [3H]RHM-1 from sigma 2-type opioid receptor in rat liver homogenates; type: tissue-based
[4] = Selectivity ratio, Ki for sigma 1 receptor in guinea pig brain homogenates to Ki for sigma 2 receptor in rat liver homogenates; type: tissue-based
[5] = system: EMT6; assay: Binding affinity to sigma 2 receptor in mouse EMT6 cell membrane homogenates; type: cell membranes; conditions: tested as the 18F-labelled form
[6] = target: 5-hydroxytryptamine receptor 4 (Homo sapiens, UniProt Q13639); assay: Binding affinity to 5HT4 receptor
[7] = target: T1, 5-hydroxytryptamine receptor 3A (Homo sapiens, UniProt P46098); assay: Binding affinity to 5HT3 receptor
T1 sequence (P46098 whole entry): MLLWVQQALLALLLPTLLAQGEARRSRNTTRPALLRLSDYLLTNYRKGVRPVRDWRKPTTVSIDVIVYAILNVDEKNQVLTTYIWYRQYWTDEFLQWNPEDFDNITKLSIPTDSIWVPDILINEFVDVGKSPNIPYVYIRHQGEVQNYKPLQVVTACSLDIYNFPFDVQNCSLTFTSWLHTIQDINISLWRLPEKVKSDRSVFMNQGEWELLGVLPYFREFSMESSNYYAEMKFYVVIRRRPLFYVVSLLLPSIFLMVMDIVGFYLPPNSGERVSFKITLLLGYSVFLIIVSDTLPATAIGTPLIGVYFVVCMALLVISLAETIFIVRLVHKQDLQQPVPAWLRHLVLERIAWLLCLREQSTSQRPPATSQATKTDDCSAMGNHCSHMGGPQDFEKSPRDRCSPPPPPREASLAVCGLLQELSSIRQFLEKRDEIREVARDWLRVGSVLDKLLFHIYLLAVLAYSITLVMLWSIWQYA

[8] = Ratio of drug level in tumor to muscle of […] EMT6 cells bearing BALB/c mouse after 1 hr; type: ADME, cell-based; conditions: emt6, 1 h
[9] = Ratio of drug level in tumor to blood of mouse EMT6 cells bearing BALB/c mouse after 1 hr; type: ADME, cell-based; conditions: emt6, 1 h
Outline: (§1)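 Tumor-to-tissue ratios were calculated from %ID/g values at 5 min, 30 min, 1 h and 2 h. The 18F tracer (~20 µCi, tail vein, 10% ethanol/90% water) was given to female BALB/c mice bearing s.c. EMT-6 tumors (~5×10^5 cells implanted 11 days prior; ~100-150 mg). Tissues were gamma-counted against a diluted standard of the injected dose.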

[10] = Ratio of drug level in tumor to muscle of mouse EMT6 cells bearing BALB/c mouse after 1 hr; type: ADME, cell-based; conditions: emt6, 1 h; outline: as §1
[11] = system: Liver; assay: Biodistribution in iv dosed mouse EMT6 cells bearing BALB/c mouse liver after 5 mins; type: ADME, organism-based; conditions: in vivo
Outline: (§2)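 Female BALB/c mice were implanted s.c. in the scapular region with ~5×10^5 EMT-6 cells in PBS 11 days earlier, giving tumors of ~100-150 mg. The 18F tracer (~20 µCi per 150 µL, in 10% ethanol/90% water) was given via tail vein, and mice were killed at 5 min, 30 min, 1 h or 2 h. Tissues were weighed and gamma-counted against a diluted injected-dose standard, giving %ID/g.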

[12] = Ratio of drug level in tumor to muscle of mouse EMT6 cells bearing BALB/c mouse after 30 mins; type: ADME, cell-based; conditions: emt6, 0.5 h; outline: as §1
[13] = system: Brain; assay: Biodistribution in iv dosed mouse EMT6 cells bearing BALB/c mouse brain after 1 hr; type: ADME, organism-based; conditions: in vivo; outline: as §2
[14] = Ratio of drug level in tumor to fat of mouse EMT6 cells bearing BALB/c mouse after 5 mins; type: ADME, cell-based; conditions: emt6, 5 min; outline: as §1
[15] = system: Blood; assay: Biodistribution in iv dosed mouse EMT6 cells bearing BALB/c mouse blood after 1 hr; type: ADME, organism-based; conditions: in vivo; outline: as §2
[16] = system: Muscle tissue; assay: Biodistribution in iv dosed mouse EMT6 cells bearing BALB/c mouse muscle after 30 mins; type: ADME, organism-based; conditions: in vivo, 0.5 h; outline: as §2
[17] = Ratio of drug level in tumor to muscle of mouse EMT6 cells bearing BALB/c mouse after 5 mins; type: ADME, cell-based; conditions: emt6, 5 min; outline: as §1
[18] = system: Liver; assay: Biodistribution in iv dosed mouse EMT6 cells bearing BALB/c mouse liver after 30 mins; type: ADME, organism-based; conditions: in vivo, 0.5 h; outline: as §2
[19] = Ratio of drug level in tumor to fat of mouse EMT6 cells bearing BALB/c mouse after 30 mins; type: ADME, cell-based; conditions: emt6, 0.5 h; outline: as §1
[20] = Ratio of drug level in tumor to muscle of mouse EMT6 cells bearing BALB/c mouse after 2 hrs; type: ADME, cell-based; conditions: emt6, 2 h; outline: as §1
[21] = Biodistribution in tumor of iv dosed mouse EMT6 cells bearing BALB/c mouse after 2 hrs; type: ADME, organism-based, Neoplasm; conditions: in vivo; outline: as §2
[22] = system: Bone; assay: Biodistribution in iv dosed mouse EMT6 cells bearing BALB/c mouse bone after 2 hrs; type: ADME, organism-based, Bone element; conditions: in vivo; outline: as §2
[23] = Ratio of drug level in tumor to blood of mouse EMT6 cells bearing BALB/c mouse after 2 hrs; type: ADME, cell-based; conditions: emt6, 2 h; outline: as §1
[24] = system: Kidney; assay: Biodistribution in iv dosed mouse EMT6 cells bearing BALB/c mouse kidney after 1 hr; type: ADME, organism-based; conditions: in vivo; outline: as §2
[25] = Ratio of drug level in tumor to muscle of […] EMT6 cells bearing BALB/c mouse after 30 mins; type: ADME, cell-based; conditions: emt6, 0.5 h
[26] = Ratio of drug level in tumor to blood of mouse EMT6 cells bearing BALB/c mouse after 30 mins; type: ADME, cell-based; conditions: emt6, 0.5 h; outline: as §1
[27] = system: Heart; assay: Biodistribution in iv dosed mouse EMT6 cells bearing BALB/c mouse heart after 5 mins; type: ADME, organism-based; conditions: in vivo; outline: as §2
[28] = Ratio of drug level in tumor to fat of mouse EMT6 cells bearing BALB/c mouse after 1 hr; type: ADME, cell-based; conditions: emt6, 1 h; outline: as §1
[29] = system: Heart; assay: Biodistribution in iv dosed mouse EMT6 cells bearing BALB/c mouse heart after 30 mins; type: ADME, organism-based; conditions: in vivo, 0.5 h; outline: as §2
[30] = system: Muscle tissue; assay: Biodistribution in iv dosed mouse EMT6 cells bearing BALB/c mouse muscle after 1 hr; type: ADME, organism-based; conditions: in vivo; outline: as §2
[31] = Ratio of drug level in tumor to fat of mouse EMT6 cells bearing BALB/c mouse after 2 hrs; type: ADME, cell-based; conditions: emt6, 2 h; outline: as §1
[32] = Ratio of drug level in tumor to muscle of […] EMT6 cells bearing BALB/c mouse after 5 mins; type: ADME, cell-based; conditions: emt6, 5 min
[33] = Ratio of drug level in tumor to blood of mouse EMT6 cells bearing BALB/c mouse after 5 mins; type: ADME, cell-based; conditions: emt6, 5 min; outline: as §1
[34] = system: Blood; assay: Biodistribution in iv dosed mouse EMT6 cells bearing BALB/c mouse blood after 30 mins; type: ADME, organism-based; conditions: in vivo, 0.5 h; outline: as §2
[35] = system: Brain; assay: Biodistribution in iv dosed mouse EMT6 cells bearing BALB/c mouse brain after 30 mins; type: ADME, organism-based; conditions: in vivo, 0.5 h; outline: as §2
[36] = Biodistribution in tumor of iv dosed mouse EMT6 cells bearing BALB/c mouse after 5 mins; type: ADME, organism-based, Neoplasm; conditions: in vivo; outline: as §2
[37] = Ratio of drug level in tumor to muscle of […] EMT6 cells bearing BALB/c mouse after 2 hrs; type: ADME, cell-based; conditions: emt6, 2 h

Sigma non-opioid intracellular receptor 1, sequence (Q60492 whole entry): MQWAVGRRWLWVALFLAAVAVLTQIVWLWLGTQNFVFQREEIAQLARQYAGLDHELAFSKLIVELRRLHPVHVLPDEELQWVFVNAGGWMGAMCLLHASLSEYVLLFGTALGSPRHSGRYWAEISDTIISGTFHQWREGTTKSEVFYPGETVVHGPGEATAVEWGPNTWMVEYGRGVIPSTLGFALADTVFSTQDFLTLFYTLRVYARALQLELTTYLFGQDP
5-hydroxytryptamine receptor 4, sequence (Q13639 whole entry): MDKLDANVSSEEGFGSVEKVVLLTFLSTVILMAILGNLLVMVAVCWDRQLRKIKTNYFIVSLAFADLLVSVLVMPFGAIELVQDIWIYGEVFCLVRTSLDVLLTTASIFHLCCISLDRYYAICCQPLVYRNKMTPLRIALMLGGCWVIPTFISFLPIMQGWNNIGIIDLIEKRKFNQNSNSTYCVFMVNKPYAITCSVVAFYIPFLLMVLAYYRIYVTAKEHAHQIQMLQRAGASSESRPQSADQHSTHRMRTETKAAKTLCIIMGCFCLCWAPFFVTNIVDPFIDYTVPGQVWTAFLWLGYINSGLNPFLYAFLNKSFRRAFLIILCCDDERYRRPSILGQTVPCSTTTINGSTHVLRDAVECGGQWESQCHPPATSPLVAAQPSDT

COc1ccc(C)cc1NC(=O)OC1CC2CCCC(C1)N2Cc1ccc(N(C)C)cc1 (configuration not stated)
Ki [1]: 1440 nM | logP [2]: 3.02 | Ki [3]: 2.58 nM | Ratio Ki [4]: 557

O=C(CCCN1CCC(O)(c2ccc(Cl)cc2)CC1)c1ccc(F)cc1 [HALOPERIDOL]
logP [2]: 3.36

COc1ccc(C)cc1NC(=O)OC1CC2CCCC(C1)N2Cc1ccc(CCF)cc1 (configuration not stated)
Ki [1]: 1710 nM | Ki [3]: 0.82 nM | Ratio Ki [4]: 2090 | Activity [5]: 2 nM

COc1ccc(C)cc1NC(=O)OC1CC2CCCC(C1)N2Cc1ccccc1 (configuration not stated)
Ki [6]: > 1000 nM | Ki [3]: 3.1 nM | Ki [7]: > 1000 nM

COc1ccc(CCN2C3CCCC2CC(OC(=O)Nc2cc(C)ccc2OC)C3)cc1 (configuration not stated)
Ki [1]: 447 nM | logP [2]: 3.22 | Ki [3]: 126 nM | Ratio Ki [4]: 4

COc1ccc(C)cc1NC(=O)OC1CC2CCCC(C1)N2Cc1ccc(F)nc1 (configuration not stated)
Ki [1]: 2510 nM | logP [2]: 3.21 | Ki [3]: 572 nM | Ratio Ki [4]: 4

COc1ccc(C)cc1NC(=O)OC1CC2CCCC(C1)N2CCc1ccc(CCF)cc1 (configuration not stated)
Ki [1]: 2630 nM | logP [2]: 3.69 | Ki [3]: 276 nM | Ratio Ki [4]: 10

COc1ccc(C)cc1NC(=O)OC1CC2CCCC(C1)N2Cc1cccnc1 (configuration not stated)
Ki [1]: 2350 nM | logP [2]: 2.7 | Ki [3]: 184 nM | Ratio Ki [4]: 13

COc1ccc(C)cc1NC(=O)OC1CC2CCCC(C1)N2CCc1ccc(N(C)C)cc1 (configuration not stated)
Ki [1]: 1870 nM | logP [2]: 3.36 | Ki [3]: 195 nM | Ratio Ki [4]: 10

CCn1c(=O)n(C(=O)NC2CC3CCC(C2)N3C)c2ccccc21 (configuration not stated)
Ki [1]: 6300 nM | Ki [6]: 13 nM | Ki [3]: 32 nM | Ki [7]: 1 nM

COc1ccc(C)cc1NC(=O)OC1CC2CCCC(C1)N2Cc1ccncc1 (configuration not stated)
Ki [1]: 1560 nM | logP [2]: 2.94 | Ki [3]: 522 nM | Ratio Ki [4]: 3

COc1ccc(C)cc1NC(=O)OC1CC2CCCC(C1)N2Cc1ccc(SC)cc1 (configuration not stated)
Ki [1]: 2020 nM | logP [2]: 3.92 | Ki [3]: 8190 nM

COc1ccc(C)cc1C(=O)NCCCCN1CCc2cc(OO)c(OO)cc2C1
Ki [1]: 3080 nM | Ki [3]: 10.3 nM

COc1ccc(C)cc1NC(=O)OC1CC2CCCC(C1)N2CCF (configuration not stated)
Ki [1]: 2000 nM | logP [2]: 2.85 | Ki [3]: 143 nM | Ratio Ki [4]: 14

COc1ccc(CN2C3CCCC2CC(OC(=O)Nc2cc(C)ccc2OC)C3)cc1 (configuration not stated)
Ki [1]: 323 nM | logP [2]: 3.3 | Ki [3]: 40.7 nM | Ratio Ki [4]: 8

C=CCN1C2CCCC1CC(OC(=O)Nc1cc(C)ccc1OC)C2 (configuration not stated)
Ki [1]: 1260 nM | logP [2]: 2.86 | Ki [3]: 85.9 nM | Ratio Ki [4]: 15

COc1ccc(C)cc1NC(=O)OC1CC2CCCC(C1)N2Cc1ccc(CC[18F])cc1 (configuration not stated)
Activity [8]: 0.42 % ID/g | Activity [9]: 3.86 % ID/g | Activity [10]: 1.92 % ID/g | Activity [11]: 21.14 % ID/g | Activity [12]: 1.32 % ID/g | Activity [13]: 1.55 % ID/g | Activity [14]: 0.65 % ID/g | Activity [15]: 0.93 % ID/g | Activity [16]: 2.9 % ID/g | Activity [17]: 0.3 % ID/g | Activity [18]: 28.5 % ID/g | Activity [19]: 0.45 % ID/g | Activity [20]: 2.53 % ID/g | Activity [21]: 4.08 % ID/g | Activity [22]: 5.68 % ID/g | Activity [23]: 6.96 % ID/g | Activity [24]: 10.38 % ID/g | Activity [25]: 0.22 % ID/g | Activity [26]: 3.67 % ID/g | Activity [27]: 18.49 % ID/g | Activity [28]: 0.41 % ID/g | Activity [29]: 3.7 % ID/g | Activity [30]: 1.92 % ID/g | Activity [31]: 0.32 % ID/g | Activity [32]: 0.01 % ID/g | Activity [33]: 0.82 % ID/g | Activity [34]: 0.99 % ID/g | Activity [35]: 2.12 % ID/g | Activity [36]: 1.39 % ID/g | Activity [37]: 0.82 % ID/g
